The values below come from PubChem BioAssay.

Activity calls are given as the source filed them.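 How the source made its calls, unless noted: active means inhibition above 20% together with a positive visual image hit; inconclusive means visual image hit but inhibition not above 20%; inactive means no visual image hit.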

A short description of experiment [1]: inhibitors of TNFa-induced NFkB p65 translocation, primary screen, imaging, HUVEC, MLSMR starter and 10KST1 sets (AID 438).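 Further: compound added about 3h40 before a 20 min TNFalpha stimulation.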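 On inhibition: signal is the nuclear over cytoplasmic p65 intensity ratio per well.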 Conditions: HUVEC TNFa-induced p65 nuclear translocation; cell count: measured here: nuclei count (cytotoxicity indicator), at 2.08 µM; inhibition: at 2 µM, stronger effect = higher value, 0% TNFa-plus-vehicle, 100% no-TNFa wells.
A short description of experiment [2]: endothelial E-selectin expression blockers – imaging, HUVEC, immunofluorescence, MLSMR starter and 10KST1 sets, primary screen (AID 487;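 active means visually confirmed hit in the image check and inhibition above 20%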;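 on inhibition: signal is fraction of cell area covered by stained E-selectin grains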;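 on nuclei count: 100% = median nuclei count of all wells on the same plate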). Particulars: HUVEC TNFalpha-induced E-selectin immunofluorescence imaging, at 2 µM; inhibition: stronger effect = higher value; nuclei count: measured here: cell number, toxicity.
The nature of experiment [3]: Primary imaging screen for DUSP6 inhibitors that restore phospho-Erk in transfected HeLa cells, chemical complementation (AID 609;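 active means compounds giving at least 50% inhibition in the cell-based MKP-3 phosphatase rescue imaging test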;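 on inhibition: phospho-Erk level distribution per well compared with pooled transfected vehicle control wells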). Particulars: HeLa MKP-3 transfected, phospho-Erk imaging KS statistic, at 10 µM, cells stimulated with TPA for 15 min.
In experiment [4] the target is Dual specificity protein phosphatase 6 (Homo sapiens) (UniProt Q16828). The description is as above. Conditions: HeLa MKP-3 transfected, phospho-Erk imaging KS statistic; at 10 µM; stronger effect = higher value; cells stimulated with TPA for 15 min.
Chain of Dual specificity protein phosphatase 6 (Homo sapiens) (Q16828 whole entry, looked up): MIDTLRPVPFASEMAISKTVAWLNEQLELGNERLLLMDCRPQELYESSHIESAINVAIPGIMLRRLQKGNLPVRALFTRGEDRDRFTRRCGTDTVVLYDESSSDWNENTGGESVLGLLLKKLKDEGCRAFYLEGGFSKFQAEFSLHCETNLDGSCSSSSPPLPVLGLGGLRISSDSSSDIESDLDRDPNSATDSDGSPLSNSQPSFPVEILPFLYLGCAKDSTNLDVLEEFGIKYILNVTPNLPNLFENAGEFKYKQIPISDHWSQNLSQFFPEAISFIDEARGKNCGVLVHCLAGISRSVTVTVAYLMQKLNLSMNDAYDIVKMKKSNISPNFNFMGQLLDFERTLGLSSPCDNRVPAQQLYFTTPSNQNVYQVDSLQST
For experiment [5], the target named is Voltage-gated potassium channel subunit beta-2 (Rattus norvegicus) (UniProt P62483). The experiment can be described thus: inhibitors of rat Kvbeta2 reductase activity – biochemical, NADPH fluorescence, primary screen (AID 622;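 active means fluorescence slope higher than the sample average by over 3 SD, cut at about -0.22 in these data, passing the limit was not always enough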;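 further: slope of raw intensity against log time taken from 70 to 1610 s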). Particulars: recombinant KvBeta, 4-cyanobenzaldehyde reduction, at 10 µM, stronger effect = higher value.
Chain of Voltage-gated potassium channel subunit beta-2 (Rattus norvegicus) (P62483 whole entry, looked up): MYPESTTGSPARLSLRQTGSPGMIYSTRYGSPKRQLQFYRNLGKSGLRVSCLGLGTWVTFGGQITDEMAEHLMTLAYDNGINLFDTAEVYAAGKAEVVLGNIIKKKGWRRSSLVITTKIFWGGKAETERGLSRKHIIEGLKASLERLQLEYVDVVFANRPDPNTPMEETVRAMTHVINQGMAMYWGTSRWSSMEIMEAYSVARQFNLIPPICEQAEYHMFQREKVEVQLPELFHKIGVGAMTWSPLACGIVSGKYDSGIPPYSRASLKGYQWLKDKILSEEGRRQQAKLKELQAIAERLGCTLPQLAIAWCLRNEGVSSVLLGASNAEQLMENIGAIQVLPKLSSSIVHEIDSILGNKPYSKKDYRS
Experiment [6] shares this target. The experiment can be described thus: enhancers of rat Kvbeta2 NADPH turnover – biochemical, NADPH fluorescence, primary screen (AID 623;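 active means NADPH fluorescence slope more negative than the mean of all samples by about 3 SD, 99.7% confidence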;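 further: fluorescence intensity change per second fitted from 20 to 320 s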). Conditions: Recombinant KvBeta, NADPH fluorescence decrease slope, 10 min; at 10 µM; stronger effect = lower value.
In experiment [7] the target is Alpha-2C adrenergic receptor (Homo sapiens) (UniProt P18825). The experiment can be described thus: compounds altering alpha2C-coupled GIRK flux – cell-based, HEK293 alpha2C/GIRK1/2, thallium flux, primary screen (AID 624;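 active means fluorescence slope after compound addition differing from the mean of all screened samples at 99.7% confidence, in either direction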;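 further: slope of fluorescence ratio to pre-addition baseline per second over 15 to 24 s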). Particulars: thallium flux BTC fluorescence, at 10 µM, actives lie on both sides.
Chain of Alpha-2C adrenergic receptor (Homo sapiens) (P18825 whole entry, looked up): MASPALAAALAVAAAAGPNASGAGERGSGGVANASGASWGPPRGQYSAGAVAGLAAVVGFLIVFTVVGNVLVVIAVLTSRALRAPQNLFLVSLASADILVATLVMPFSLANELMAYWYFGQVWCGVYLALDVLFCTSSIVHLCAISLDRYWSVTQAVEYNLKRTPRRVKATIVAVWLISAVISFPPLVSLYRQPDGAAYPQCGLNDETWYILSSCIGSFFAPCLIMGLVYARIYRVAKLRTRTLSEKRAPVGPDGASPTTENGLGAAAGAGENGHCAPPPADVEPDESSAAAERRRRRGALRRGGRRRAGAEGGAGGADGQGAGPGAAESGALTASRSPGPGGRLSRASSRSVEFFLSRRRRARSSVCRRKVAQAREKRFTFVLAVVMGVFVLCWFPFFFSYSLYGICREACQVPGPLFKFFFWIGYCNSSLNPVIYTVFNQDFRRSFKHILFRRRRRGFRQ
A short description of experiment [8]: inhibitors of larval lipid processing in zebrafish, primary screen, whole organism, PED6 fluorescence, gall bladder and intestine (AID 686;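 active means a full or partial loss of lipid-probe fluorescence in the fish gall bladder, intestine or both, judged by eye; inactive means no fluorescence loss, or compound toxic to the fish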;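 further: larvae 5 to 7 days old with five fish per well; signal comes from phospholipase A2 cleavage of quenched PED6 carried via bile; overnight exposure to compound and PED6 before scoring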). Particulars: Zebrafish larvae PED6 lipid processing, fluorescence scoring; screened at 20 µM (by protocol). A digest of the protocol: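 Test system – live zebrafish larvae aged 5-7 days, whole organism · Buffer or medium – E3 fish medium · Reagent – quenched phospholipase substrate PED6, 100 nM final, ingested by larvae · Doses – 20 µM single dose · Incubation – overnight compound and PED6 incubation · Technique – visual fluorescence microscopy scoring of gall bladder, gut · Read-out basis – visual per-well fluorescence inhibition score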

Experiment [9] in a line: loss of swimming-algae plug formation – whole organism, Chlamydomonas reinhardtii, WT vs cilia-less mutant, absorbance, 96-well, primary screen (AID 463189;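 active means inhibition at or above 50% relative to wild type and mutant plate controls; inactive means inhibition below 50%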;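 further: 0% = wild type cc124 cells in DMSO and 100% = ciliumless bld1 mutant cells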). Conditions: Chlamydomonas reinhardtii gravitaxis, OD600 absorbance, 2 days; at 10 µM; stronger effect = higher value.
The mark [10] stands for this setting: measured here: cell density z-score.
[11] abbreviates: measured here: nuclear c-Myc green intensity z-score.
The mark [12] stands for this setting: measured here: nuclear pErk red intensity z-score, stronger effect = higher value.

In general, inhibition refers to the change of the read-out against control, counted positive when it falls.

For `N/C(CCN1CCOCC1)=N/O`, the cell count in experiment [1] was found to be 570. In addition, the inhibition is -20.6% (inactive) in experiment [1], 11.7% (inactive) in experiment [2], 22.7% (inactive) in experiment [4] and 17.7% (inactive) in [9]. Besides, in [2], the nuclei count was 147%. Besides, the z-score in [3] (setting [10]) was 0.759; in experiment [3] (setting [11]) it was -0.712; in experiment [3] (setting [12]) it was 0.254. Also, the fluorescence slope in [5] was -0.445 (inactive). Moreover, the NADPH fluorescence slope in experiment [6] is -1.6e-05 (inactive). In addition, the slope in experiment [7] was 0.00517 (inactive). Moreover, in experiment [8], the result was inactive.
In the case of `c1ccc(N2CCN(c3nc(-c4ccccn4)nc4ccccc34)CC2)cc1`, the cell count in experiment [1] was determined as 493. For the same molecule, the inhibition in experiment [1] is -5.1% (inactive); in experiment [2] it was 22.4% (inactive); in experiment [4] it was -5.26% (inactive); in experiment [9], 106% (active). In [2], this molecule gave a nuclei count of 86.2%. Moreover, the z-score in [3] (setting [10]) is -1.22; in experiment [3] (setting [11]), 1.7; in experiment [3] (setting [12]), 1.08. In addition, in experiment [5], the fluorescence slope is -0.413 (inactive). Further, in experiment [6], the NADPH fluorescence slope was -7.9e-05 (inactive). Besides, the slope in experiment [7] was 0.0043 (inactive). Moreover, the call in experiment [8] was inactive.
Take `CCOc1cc2nc(-c3ccc(OC)c(OC)c3)nc(N3CCOCC3)c2cc1OC`: the cell count in [1] came to 497. Further, the inhibition in [1] is -26.2% (inactive); in experiment [2], -85% (inactive); in experiment [4], 20.9% (inactive); in experiment [9], 84.6% (active). The molecule also registered a nuclei count in [2] of 151%. Also, the values for the z-score in experiment [3] (setting [10]), in [3] (setting [11]) and in [3] (setting [12]) were -0.0989, -1.76 and -2.63, respectively. Also, the fluorescence slope in [5] was -0.455 (inactive). Besides, the NADPH fluorescence slope in experiment [6] is -1.4e-05 (inactive). Moreover, the slope in [7] is 0.00555 (inactive). In [8], the outcome was “inactive; toxic”.
With `COc1ccc(CCNc2nc3c(c(=O)n(C)c(=O)n3C)n2C)cc1OC`, the cell count in experiment [1] worked out at 604. In addition, the inhibition in experiment [1] is -9.9% (inactive); in experiment [2] it was -63.1% (inactive); in experiment [4] it was -4.27% (inactive); in experiment [9] it was -4.62% (inactive). For the same molecule, in [2], the nuclei count is 146%. Besides, the z-score is 1.46 in experiment [3] (setting [10]), -0.0832 in experiment [3] (setting [11]) and 0.95 in experiment [3] (setting [12]). Further, the fluorescence slope in [5] is -0.425 (inactive). Also, the NADPH fluorescence slope in experiment [6] is -6e-05 (inactive). The slope in experiment [7] was 0.00693 (inactive). The result in experiment [8] was inactive.
With `CC(=O)c1cc(CN2CCCCC2)cc(OC(C)C)c1`, the cell count in experiment [1] was 667. In addition, the inhibition in [1] was -6.7% (inactive); in experiment [2], -53.2% (inactive); in experiment [4], -3.98% (inactive); in [9], 10.4% (inactive). The same molecule had a nuclei count in [2] of 172%. The z-score in [3] (setting [10]) was 0.66; in [3] (setting [11]), -1.57; in [3] (setting [12]) it was 1.24. In experiment [5], the fluorescence slope is -0.505 (inactive). Further, in experiment [6], the NADPH fluorescence slope is -5.3e-05 (inactive). In addition, the slope in [7] is 0.00431 (inactive). Moreover, the outcome in experiment [8] was inactive.
`CCOC(=O)c1c(CN2CCCCC2)oc2ccc(OC)cc12`: the cell count in experiment [1] turned out to be 344. The inhibition in experiment [1] was -9.3% (inactive); in experiment [2], -46.9% (inactive); in experiment [4], -7.01% (inactive); in experiment [9], 4.54% (inactive). For the same molecule, the nuclei count in [2] came to 142%. The z-score was 0.114 in [3] (setting [10]), 0.591 in experiment [3] (setting [11]) and 0.702 in experiment [3] (setting [12]). For the same molecule, the fluorescence slope in experiment [5] is -0.416 (inactive). Besides, the NADPH fluorescence slope in [6] is -0.000135 (inactive). The slope in [7] was 0.00729 (inactive). In addition, the call in experiment [8] was inactive.
Consider `CCN1CCN(c2nc3c(C)cccn3c(=O)c2/C=C(\C#N)S(=O)(=O)c2ccc(C)cc2)CC1`, for which the cell count in experiment [1] turned out to be 519. The inhibition is -0.8% (inactive) in [1], -173% (inactive) in experiment [2], 1.6e-07% (inactive) in experiment [4] and 14.6% (inactive) in [9]. Also, the nuclei count in [2] was 118%. The z-score in experiment [3] (setting [10]) is 0.354; in [3] (setting [11]), -1.44; in experiment [3] (setting [12]) it was 0.701. Moreover, the fluorescence slope in experiment [5] is -0.51 (inactive). Also, the NADPH fluorescence slope in experiment [6] was -6.4e-05 (inactive). Besides, the slope in [7] was 0.00274 (inactive). For the same molecule, in experiment [8], the molecule was classed as inactive.
Regarding `CCOC(=O)c1ccc(NC(=O)CCC(CC)C(=O)O)cc1` (stereo unspecified), the cell count in [1] came out at 402. In addition, the inhibition in experiment [1] is -23.7% (inactive); in experiment [2] it was -228% (inactive); in experiment [4], 27.7% (inactive); in [9] it was -1.41% (inactive). This molecule also showed a nuclei count in experiment [2] of 167%. In addition, the z-score was 1.04 in experiment [3] (setting [10]), -1.56 in experiment [3] (setting [11]) and -0.382 in [3] (setting [12]). Also, the fluorescence slope in [5] is -0.349 (inactive). Besides, the NADPH fluorescence slope in [6] is -9.3e-06 (inactive). In [7], the slope is 0.00545 (inactive). In experiment [8], the outcome was inactive.
In the case of `CCC1(C)Cc2c(sc3nc4n(c(=O)c23)CCS4)CO1` (stereo unspecified), the cell count in experiment [1] was 596. In addition, the inhibition in [1] is -14.8% (inactive); in experiment [2] it was -109% (inactive); in [4], -6.86% (inactive); in experiment [9] it was 5.08% (inactive). The same molecule showed a nuclei count in experiment [2] of 182%. For the same molecule, the z-score in experiment [3] (setting [10]) is -1.93; in experiment [3] (setting [11]), -0.473; in experiment [3] (setting [12]), 1.15. Also, the fluorescence slope in [5] is -0.336 (inactive). Also, the NADPH fluorescence slope in experiment [6] is -1e-05 (inactive). The slope in experiment [7] was 0.00519 (inactive). Besides, the molecule was classed as inactive in [8].
Regarding `COC(=O)c1ccc(Cn2nnc3c(sc4nc(N5CCOCC5)c5c(c43)CCCC5)c2=O)o1`, the cell count in [1] stood at 558. Moreover, the inhibition was -14.8% (inactive) in experiment [1], -101% (inactive) in experiment [2], 24.4% (inactive) in experiment [4] and -3.46% (inactive) in experiment [9]. This molecule came in with a nuclei count in experiment [2] of 153%. In addition, the z-score is 0.962 in experiment [3] (setting [10]), -1.77 in experiment [3] (setting [11]) and -0.316 in [3] (setting [12]). The fluorescence slope in [5] was -0.275 (inactive). Moreover, the NADPH fluorescence slope in [6] was 2.3e-06 (inactive). Further, the slope in [7] was 0.00716 (inactive). In [8], the outcome is “active; weak signal in gallbladder and intestine”.
For `CC(C)OC(=O)C(C#N)c1nc2ccccc2nc1N1CCN(Cc2ccc3c(c2)OCO3)CC1` (stereo unspecified), in [1], the cell count is 351. For the same molecule, the inhibition is -4.7% (inactive) in [1], -35.2% (inactive) in [2], 3.5% (inactive) in experiment [4] and 17% (inactive) in experiment [9]. This molecule also displayed a nuclei count in [2] of 129%. The z-score is -0.0424 in [3] (setting [10]), 0.237 in [3] (setting [11]) and -0.926 in [3] (setting [12]). The fluorescence slope in [5] was -0.459 (inactive). Moreover, the NADPH fluorescence slope in experiment [6] is -0.000113 (inactive). Besides, the slope in [7] is 0.00323 (inactive). Further, in [8], the molecule was classed as inactive.
Consider `N/C(=N\c1nc2ccccc2o1)NC(=O)c1ccccc1NC(=O)c1ccccc1`, for which the cell count in experiment [1] amounted to 614. For the same molecule, the inhibition is 5.2% (inactive) in experiment [1], -20.4% (inactive) in experiment [2], 2.46% (inactive) in experiment [4] and 9.27% (inactive) in experiment [9]. The nuclei count in [2] was 160%. Further, the z-score in [3] (setting [10]) was 1.3; in experiment [3] (setting [11]), -0.342; in experiment [3] (setting [12]) it was -0.375. In addition, in [5], the fluorescence slope is -0.361 (inactive). The NADPH fluorescence slope in [6] is -2e-05 (inactive). In experiment [7], the slope is 0.0114 (inactive). Also, the molecule was called inactive in experiment [8].
